Assay results reported in ChEMBL document CHEMBL4706532, “New Seco-DSP derivatives as potent chemosensitizers” (Eur J Med Chem, 2020).

Legend:
[1] = Cytotoxicity against human HOSEC cells assessed as reduction in cell viability at 10 uM incubated for 48 hrs by MTT assay; type: cell-based; details: hose
Summary of the method: (§1)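 Cells plated at 3~5 × 10^3 per well and allowed 24 h before exposure to compound or DMSO (negative control) for 48 h. A2780/T and KB-VIN were grown in DMEM/F12 with 10% FBS, and HUVEC, HOSEC and T29 in RPMI-1640 with 10% FBS, all at 37 °C under 5% CO₂. MTT was added for 4 h, formazan dissolved in DMSO and absorbance read at 490 nm. Inhibition was calculated relative to DMSO and blank.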

HUVEC = test: Cytotoxicity against human HUVEC cells assessed as reduction in cell viability at 10 uM incubated for 48 hrs by MTT assay; type: cell-based
Summary of the method: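 Cells plated at 3~5 × 10^3 per well and allowed 24 h before exposure to compound or DMSO (negative control) for 48 h. MTT was added for 4 h, formazan dissolved in DMSO and absorbance read at 490 nm. Inhibition was calculated relative to DMSO and blank.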

[2] = Reversal of multidrug resistance activity in P-gp overexpressing human A2780T cells assessed as potentiation of PTX-induced cytotoxicity by measuring reversal ratio at 10 uM incubated for 48 hrs in presence of paclitaxel by MTT assay; type: functional, A2780/Taxol
Summary of the method: (§2)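 Resistant cells were plated at 3~5 × 10^3 per well, given 24 h, then co-treated with test compound plus a range of anticancer drug concentrations (PTX for A2780/T, VCR for KB-VIN, cisplatin for A2780/CDDP) or DMSO for 48 h. Read-out was by MTT, 4 h at 37 °C, with absorbance at 490 nm. Reversal ratio = IC50 (drug alone) / IC50 (drug with compound).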

[3] = Cytotoxicity against human T29 cells assessed as reduction in cell viability at 10 uM incubated for 48 hrs by MTT assay; type: cell-based; details: t29, 48 h; summary of the method: as §1
A2780/Taxol = test: Cytotoxicity against human A2780T cells assessed as reduction in cell viability at 10 uM incubated for 48 hrs by MTT assay; type: cell-based; summary of the method: as §1
[4] = Reversal of multidrug resistance activity in human A2780/CDDP cells assessed as potentiation of CDDP-induced cytotoxicity by measuring reversal ratio at 10 uM incubated for 48 hrs in presence of CDDP by MTT assay; type: functional; summary of the method: as §2
[5] = Reversal of multidrug resistance activity in P-gp overexpressing human KB-VIN cells assessed as potentiation of VCR-induced cytotoxicity by measuring reversal ratio at 10 uM incubated for 48 hrs in presence of VCR by MTT assay; type: functional; summary of the method: as §2
[6] = Cytotoxicity against human KB-VIN cells assessed as reduction in cell viability at 10 uM incubated for 48 hrs by MTT assay; type: cell-based; summary of the method: as §1

Question: For `CCc1cc(=O)c2ccc(OC)c(COC(=O)c3cc([N+](=O)[O-])ccc3Cl)c2o1`, which Activity [1] is on record?
Answer: Non-Toxic

Question: And the Activity (HUVEC)?
Answer: Non-Toxic

Question: And the Ratio [2]?
Answer: 57

Question: And the Activity [3]?
Answer: Non-Toxic

Question: What about the Activity (A2780/Taxol) of the same compound?
Answer: Non-Toxic

Question: Which Activity [1] does the source give for `CCc1cc(=O)c2ccc(OC(C)C)c(COC(=O)c3cc(OC)c(OC)c(OC)c3)c2o1` here?
Answer: Non-Toxic

Question: And the Activity (HUVEC)?
Answer: Non-Toxic

Question: What about the Ratio [2] of the same compound?
Answer: 503

Question: What about the Activity [3] of the same compound?
Answer: Non-Toxic

Question: And the Activity (A2780/Taxol)?
Answer: Non-Toxic

Question: What about the Ratio [4] of the same compound?
Answer: 0.99

Question: Which Activity [1] does the source give for `CCc1cc(=O)c2ccc(OC(C)C)c(COC(=O)/C=C/c3ccccc3)c2o1` here?
Answer: Non-Toxic

Question: And the Activity (HUVEC)?
Answer: Non-Toxic

Question: What about the Ratio [5] of the same compound?
Answer: 466

Question: What about the Ratio [2] of the same compound?
Answer: 685

Question: What about the Activity [3] of the same compound?
Answer: Non-Toxic

Question: What about the Activity (A2780/Taxol) of the same compound?
Answer: Non-Toxic

Question: What about the Activity [6] of the same compound?
Answer: Non-Toxic

Question: What about the Ratio [4] of the same compound?
Answer: 0.81

Question: What does the source list for `CCc1cc(=O)c2ccc(OC)c(COC(=O)c3ccc(C#N)cc3)c2o1`?
Answer: Activity [1]: Toxic; Activity (HUVEC): Non-Toxic; Ratio [2]: 8; Activity [3]: Toxic; Activity (A2780/Taxol): Non-Toxic

Question: What does the source list for `CCc1cc(=O)c2ccc(OC)c(COC(=O)c3cc(OC)c(OC)cc3OC)c2o1`?
Answer: Activity [1]: Non-Toxic; Activity (HUVEC): Non-Toxic; Ratio [5]: 579; Ratio [2]: 284; Activity [3]: Non-Toxic; Activity (A2780/Taxol): Non-Toxic; Activity [6]: Non-Toxic

Question: Which results are given for `CCc1cc(=O)c2ccc(OC)c(COC(=O)/C=C/c3ccccc3)c2o1`?
Answer: Activity [1]: Non-Toxic; Activity (HUVEC): Non-Toxic; Ratio [5]: 343; Ratio [2]: 427; Activity [3]: Non-Toxic; Activity (A2780/Taxol): Non-Toxic; Activity [6]: Non-Toxic

Question: Which results are given for `CCc1cc(=O)c2ccc(OC)c(COC(=O)Cc3ccc(Cl)cc3)c2o1`?
Answer: Activity [1]: Non-Toxic; Activity (HUVEC): Non-Toxic; Ratio [2]: 89; Activity [3]: Non-Toxic; Activity (A2780/Taxol): Non-Toxic

Question: Which Activity [1] does the source give for `CCc1cc(=O)c2ccc(OC)c(COC(=O)Cc3ccccc3C)c2o1` here?
Answer: Non-Toxic

Question: What about the Activity (HUVEC) of the same compound?
Answer: Non-Toxic

Question: What about the Ratio [2] of the same compound?
Answer: 99

Question: And the Activity [3]?
Answer: Non-Toxic

Question: And the Activity (A2780/Taxol)?
Answer: Non-Toxic

Question: With `CCCCCc1ccc(C(=O)OCc2c(OC)ccc3c(=O)cc(CC)oc23)cc1` as the compound, how does the Activity [1] read?
Answer: Non-Toxic

Question: What about the Activity (HUVEC) of the same compound?
Answer: Non-Toxic

Question: And the Ratio [2]?
Answer: 173

Question: And the Activity [3]?
Answer: Non-Toxic

Question: What about the Activity (A2780/Taxol) of the same compound?
Answer: Non-Toxic

Question: What does the source list for `CCc1cc(=O)c2ccc(OC)c(COC(=O)/C=C/c3ccc(OC)cc3)c2o1`?
Answer: Activity [1]: Toxic; Activity (HUVEC): Non-Toxic; Ratio [5]: 420; Ratio [2]: 414; Activity [3]: Toxic; Activity (A2780/Taxol): Toxic; Activity [6]: Non-Toxic

Question: For `CCc1cc(=O)c2ccc(OC)c(COC(=O)c3ccccc3Br)c2o1`, which Activity [1] is on record?
Answer: Non-Toxic

Question: And the Activity (HUVEC)?
Answer: Non-Toxic

Question: And the Ratio [2]?
Answer: 23

Question: What about the Activity [3] of the same compound?
Answer: Non-Toxic

Question: And the Activity (A2780/Taxol)?
Answer: Toxic

Question: Which results are given for `CCc1cc(=O)c2ccc(OC)c(COC(=O)c3ccccc3[N+](=O)[O-])c2o1`?
Answer: Activity [1]: Non-Toxic; Activity (HUVEC): Non-Toxic; Ratio [2]: 172; Activity [3]: Non-Toxic; Activity (A2780/Taxol): Non-Toxic

Question: Which results are given for `CCc1cc(=O)c2ccc(OC(C)C)c(COC(=O)c3ccc(C#N)cc3)c2o1`?
Answer: Activity [1]: Non-Toxic; Activity (HUVEC): Non-Toxic; Ratio [2]: 10; Activity [3]: Non-Toxic; Activity (A2780/Taxol): Toxic

Question: Which results are given for `CCc1cc(=O)c2ccc(OC)c(COC(=O)c3ccc(N)c(C)c3)c2o1`?
Answer: Activity [1]: Non-Toxic; Activity (HUVEC): Non-Toxic; Ratio [2]: 177; Activity [3]: Non-Toxic; Activity (A2780/Taxol): Non-Toxic

Question: Which Activity [1] does the source give for `CCc1cc(=O)c2ccc(OC)c(COC(=O)c3ccc(F)cc3)c2o1` here?
Answer: Non-Toxic

Question: What about the Activity (HUVEC) of the same compound?
Answer: Non-Toxic

Question: And the Ratio [2]?
Answer: 53

Question: What about the Activity [3] of the same compound?
Answer: Non-Toxic

Question: And the Activity (A2780/Taxol)?
Answer: Non-Toxic
